Values after ≈ are worked out from the molar mass of the structure shown. Active and inactive are the calls of the source. The rule behind the calls is not given here.
Tests used:
MCF7 [1] = assay: Growth inhibition of human MCF7 cells at 40 uM by MTT assay; format: functional, cell-based
SMMC-7721 [2] = assay: Growth inhibition of human SMMC7721 cells at 40 uM by MTT assay; format: functional, cell-based
Pyricularia oryzae [3] = assay: Antifungal activity against Pyricularia oryzae at 800 ug/ml incubated for 48 hrs by microdilution method; format: functional, organism-based
Outline: (§1)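 Fungus pre-grown on PDA at 22 °C for 7–10 days. Modified standardized broth microdilution with compounds at 50–800 μg/mL (final) in fungal suspension, final DMSO ≤3%. DMSO-only and compound-free fungal wells served as controls. Incubated at 22 °C for 48 h. MIC is the lowest concentration with no visible growth. Run in triplicate.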

Fusarium verticillioides [4] = assay: Antifungal activity against Fusarium moniliforme at 800 ug/ml incubated for 48 hrs by microdilution method; format: functional, organism-based
Outline: (§2)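 Modified standardized broth microdilution. Phytopathogenic fungi pre-grown on PDA at 22 °C for 7–10 days. Test compounds added at 50–800 μg/mL to wells with fungal suspension, 0.2 mL final volume, DMSO ≤3% final. DMSO served as negative control and fungus without compound as positive control. Incubation 22 °C, 48 h. MIC taken as lowest concentration with no visible growth. Run in triplicate.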

[5] = Antifungal activity against Gaeumannomyces graminis at 800 ug/ml incubated for 48 hrs by microdilution method; format: functional; outline: as §2
SW480 [6] = assay: Growth inhibition of human SW480 cells at 40 uM by MTT assay; format: functional, cell-based
A549 [7] = assay: Growth inhibition of human A549 cells at 40 uM by MTT assay; format: functional, cell-based
Fusarium oxysporum [8] = assay: Antifungal activity against Fusarium oxysporum at 800 ug/ml incubated for 48 hrs by microdilution method; format: functional, organism-based; outline: as §2
HL-60 [9] = assay: Growth inhibition of human HL60 cells at 40 uM by MTT assay; format: functional, cell-based
[10] = Antifungal activity against Verticillium cinnabarinum at 800 ug/ml incubated for 48 hrs by microdilution method; format: functional; outline: as §2
SMMC-7721 [11] = assay: Growth inhibition of human SMMC7721 cells by MTT assay; format: functional, cell-based
Pyricularia oryzae [12] = assay: Antifungal activity against Pyricularia oryzae incubated for 48 hrs by microdilution method; format: functional; outline: as §1
Fusarium oxysporum [13] = assay: Antifungal activity against Fusarium oxysporum incubated for 48 hrs by microdilution method; format: functional; outline: as §2
[14] = Antifungal activity against Gaeumannomyces graminis incubated for 48 hrs by microdilution method; format: functional; outline: as §2
[15] = Antifungal activity against Verticillium cinnabarinum incubated for 48 hrs by microdilution method; format: functional; outline: as §2
A549 [16] = assay: Growth inhibition of human A549 cells by MTT assay; format: functional, cell-based
MCF7 [17] = assay: Growth inhibition of human MCF7 cells by MTT assay; format: functional, cell-based
Fusarium verticillioides [18] = assay: Antifungal activity against Fusarium moniliforme incubated for 48 hrs by microdilution method; format: functional; outline: as §2
SW480 [19] = assay: Growth inhibition of human SW480 cells by MTT assay; format: functional, cell-based
HL-60 [20] = assay: Growth inhibition of human HL60 cells by MTT assay; format: functional, cell-based

Row | SMILES | growth inhibition (GI) (MCF7 [1]) | growth inhibition (GI) (SMMC-7721 [2]) | Activity (Pyricularia oryzae [3]) | Activity (Fusarium verticillioides [4]) | Activity [5] | growth inhibition (GI) (SW480 [6]) | growth inhibition (GI) (A549 [7]) | Activity (Fusarium oxysporum [8]) | growth inhibition (GI) (HL-60 [9]) | Activity [10] | IC50 (SMMC-7721 [11]) | MIC (Pyricularia oryzae [12]) | MIC (Fusarium oxysporum [13]) | MIC [14] | MIC [15] | IC50 (A549 [16]) | IC50 (MCF7 [17]) | MIC (Fusarium verticillioides [18]) | IC50 (SW480 [19]) | IC50 (HL-60 [20])
1 | C/C1=C/C=C\C=C\[C@H](C)[C@@H](O)CC(=O)/C(C)=C/C[C@H](O)/C=C/[C@H](C)[C@H](O)[C@@H](C)/C=C(\C)C(=O)c2c(O)c(C)cc3c2C(=O)C(NCCSC2=C4NC(=O)\C(C)=C/C=C\C=C\[C@H](C)[C@@H](O)CC(=O)/C(C)=C/C[C@H](O)/C=C/[C@H](C)[C@H](O)[C@@H](C)/C=C(\C)C(=O)c5c(O)c(C)cc(c5C2=O)C4=O)=C(NC1=O)C3=O | inactive | inactive | inactive | inactive | inactive | inactive | inactive | inactive | inactive | inactive | – | – | – | – | – | – | – | – | – | –
2 | C/C1=C/C=C\C=C\[C@H](C)[C@@H](O)CC(=O)/C(C)=C/C[C@H](O)/C=C/[C@H](C)[C@H](O)[C@@H](C)/C=C(\C)C(=O)c2c(O)c(C)cc3c2C(=O)C(Cl)=C(NC1=O)C3=O [NAPHTHOMYCIN A] | – | – | – | – | – | – | – | – | – | – | 16.6 µM | 400 µg/mL (≈ 555 µM) | 400 µg/mL (≈ 555 µM) | 400 µg/mL (≈ 555 µM) | 400 µg/mL (≈ 555 µM) | 15.9 µM | 11.7 µM | 100 µg/mL (≈ 139 µM) | 11.7 µM | 25.6 µM
3 | C/C1=C/C=C\C=C\[C@H](C)[C@@H](O)CC(=O)/C(C)=C/C[C@H](O)/C=C/[C@H](C)[C@H](O)[C@@H](C)/C=C(\C)C(=O)c2c(O)c(C)cc3c2C(=O)C(SCC(=O)O)=C(NC1=O)C3=O | inactive | inactive | inactive | inactive | inactive | inactive | inactive | inactive | inactive | inactive | – | – | – | – | – | – | – | – | – | –
4 | C/C1=C/C=C\C=C\[C@H](C)[C@@H](O)CC(=O)/C(C)=C/C[C@H](O)/C=C/[C@H](C)[C@H](O)[C@@H](C)/C=C(\C)C(=O)c2c(O)c(C)cc3c2C(=O)C(N)=C(NC1=O)C3=O [NAPHTHOMYCIN L] | inactive | inactive | – | – | – | inactive | inactive | – | inactive | – | – | 600 µg/mL (≈ 856 µM) | 600 µg/mL (≈ 856 µM) | 600 µg/mL (≈ 856 µM) | 600 µg/mL (≈ 856 µM) | – | – | 300 µg/mL (≈ 428 µM) | – | –
5 | C/C1=C/C=C\C=C\[C@H](C)[C@@H](O)CC(=O)/C(C)=C/C[C@H](O)/C=C/[C@H](C)[C@H](O)[C@@H](C)/C=C(\C)C(=O)c2c(O)c(C)cc3c2C(=O)C(O)=C(NC1=O)C3=O | inactive | inactive | inactive | inactive | inactive | inactive | inactive | inactive | inactive | inactive | – | – | – | – | – | – | – | – | – | –
6 | C/C1=C/C=C\C=C\[C@H](C)[C@@H](O)CC(=O)/C(C)=C/C[C@H](O)/C=C/[C@H](C)[C@H](O)[C@@H](C)/C=C(\C)C(=O)c2c(O)c(C)cc3c2C(=O)C=C(NC1=O)C3=O | inactive | inactive | inactive | inactive | inactive | inactive | inactive | inactive | inactive | inactive | – | – | – | – | – | – | – | – | – | –

Reference: ChEMBL document CHEMBL2169852, “Naphthomycins L-N, ansamycin antibiotics from Streptomyces sp. CS” (J Nat Prod, 2012)
